The results in this text go back to ChEMBL document CHEMBL1221254, “Succinic acid amides as P2-P3 replacements for inhibitors of interleukin-1beta converting enzyme (ICE or caspase 1)” (Bioorg Med Chem Lett, 2010).

The nature of data set [1]: Selectivity ratio of human ICE to caspase 3.
Data set [2] in a line: Oral bioavailability in Wistar rat at 25 mg/kg. The data set is classed as ADME, organism-based. To be noted: in vivo. In short, it runs like this: (§1)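 Wistar rats received 25 mg/kg orally in a vehicle of 10% DMSO, 11.25% Trappsol and D5W. Compound was measured in blood by LC/MS.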
Data set [3] is described as follows: Selectivity ratio of human ICE to caspase 4.
The species named for a further data set is Homo sapiens. The data set is described as follows: Half life in human plasma.
Data set [4] can be described thus: Selectivity ratio of human ICE to caspase 6.
Data set [5] is described as follows: Selectivity ratio of human ICE to caspase 8.
Another data set deals with PBMC. The data set is described as follows: Inhibition of LPS-induced IL1-beta production in human PBMC by ELISA. Format: functional, cell-based. The procedure, abridged: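 Human PBMC were suspended in RPMI 1640 with glutamine, penicillin, streptomycin and 2% human AB serum, at 10^6 cells per well. Cells were stimulated overnight with 10 ng/mL LPS, with or without inhibitor. Mature IL-1β in the harvested medium was measured by ELISA.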
(In an ELISA, binding on a coated surface is turned into a signal by an enzyme label.)

The test system of a further data set is Mus musculus. The data set is described as follows: Reduction of IL1-beta level in human PBMC cells xenografted SCID mouse at 3 mg/kg, iv after 2 hrs. The data set is classed as functional. The arrangement: scale not given: the % may be the effect or the level left. The procedure, abridged: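 huSCID model: SCID mice were injected with human PBMC 15 min before the start. At time zero they received LPS at 5 mg/kg iv. Compound was given at 3 mg/kg iv, and mice were bled at 2 h.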

Data set [6] addresses T1, Caspase-1 (Homo sapiens, UniProt P29466).
T1 sequence (P29466 whole entry): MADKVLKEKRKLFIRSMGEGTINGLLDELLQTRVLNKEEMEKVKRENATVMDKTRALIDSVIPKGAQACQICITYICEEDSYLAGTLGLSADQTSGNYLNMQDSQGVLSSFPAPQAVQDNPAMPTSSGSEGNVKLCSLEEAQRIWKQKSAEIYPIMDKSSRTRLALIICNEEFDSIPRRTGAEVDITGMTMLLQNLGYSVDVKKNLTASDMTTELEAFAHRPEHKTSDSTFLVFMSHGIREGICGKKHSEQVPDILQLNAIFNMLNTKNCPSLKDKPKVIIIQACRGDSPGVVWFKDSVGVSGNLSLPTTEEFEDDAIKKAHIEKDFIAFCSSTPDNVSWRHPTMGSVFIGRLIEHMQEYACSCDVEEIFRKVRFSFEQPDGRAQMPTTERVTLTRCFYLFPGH
The experiment in a line: Inhibition of human ICE.

The target of data set [7] is T2, Caspase-1 (Mus musculus, UniProt P29452).
T2 sequence (P29452 whole entry): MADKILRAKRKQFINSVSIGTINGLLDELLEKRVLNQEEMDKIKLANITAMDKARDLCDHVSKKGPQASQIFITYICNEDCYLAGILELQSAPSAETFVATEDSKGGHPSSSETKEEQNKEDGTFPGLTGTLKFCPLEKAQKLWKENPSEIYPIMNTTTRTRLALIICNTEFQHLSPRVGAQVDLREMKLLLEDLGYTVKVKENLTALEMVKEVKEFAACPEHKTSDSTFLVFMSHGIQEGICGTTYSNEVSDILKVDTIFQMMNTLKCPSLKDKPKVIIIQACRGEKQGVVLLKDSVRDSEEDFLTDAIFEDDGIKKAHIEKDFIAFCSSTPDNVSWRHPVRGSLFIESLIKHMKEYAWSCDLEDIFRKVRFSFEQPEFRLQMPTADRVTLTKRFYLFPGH
The data set is described as follows: Inhibition of mouse ICE.

Data set [8] in a line: Half life in Wistar rat at 25 mg/kg, po. Format: ADME, organism-based. On the set-up: dose 25 mg/kg, route oral. The note with it: in vivo. The procedure, abridged:
as §1

Molecules are shown by their SMILES.

In general, bioavailability refers to dose-corrected exposure relative to a reference, in per cent. By half-life is commonly meant the time in which the quantity being followed falls by half. As for `CCCO[C@@H]1OC(=O)C[C@@H]1NC(=O)[C@@H](CC(=O)NCCc1cccc2ncccc12)C(C)C`, the Selectivity ratio in data set [1], in data set [3], in [4] and in [5] was more than 200 in each case. This compound also showed a bioavailability in [2] of 9%. In the data set filed under Homo sapiens, this compound gave a half-life of 2 h.
For `CC(C)[C@H](CC(=O)NCCc1cccc2ncccc12)C(=O)N[C@H]1CC(=O)O[C@@H]1OC1CCCC1`, the Selectivity ratio in data set [1], in data set [3], in data set [4] and in data set [5] was more than 200 in each case. In data set [2], this compound displayed a bioavailability of 5%. In the data set filed under Homo sapiens, this compound had a half-life of 5.1 h.
One may read the IC50 as the midpoint of a concentration-inhibition curve. A word on the Ki: it is the dissociation constant of the complex between target and ligand, obtained from inhibition or displacement. With `Cc1nc2ccccc2n1CCNC(=O)C[C@H](C(=O)N[C@H](C=O)CC(=O)O)C(C)C`, the IC50 in the data set on PBMC is 2900 nM; against Caspase-1 [6] it was 23.8 nM. The compound further registered an Activity in the data set with Mus musculus of 68%. This compound also showed a Ki on Caspase-1 [7] of 18.7 nM.
Regarding `CCO[C@@H]1OC(=O)C[C@@H]1NC(=O)[C@@H](CC(=O)NCCc1cccc2ncccc12)C(C)C`, the Selectivity ratio in [1], in data set [3], in [4] and in [5] was more than 200 each time. In addition, the bioavailability in data set [2] came to 25%. The half-life in the data set listed under Homo sapiens was 0.87 h.
As to `CCOC1OC(=O)C[C@@H]1NC(=O)[C@@H](CC(=O)NCCc1cccc2ncccc12)C(C)C` (some centres not stated), the Selectivity ratio in [1], in [3], in data set [4] and in [5] was more than 200 in each case. Moreover, the half-life in data set [8] is 0.87 h.
As for `CCO[C@@H]1OC(=O)CC1NC(=O)[C@@H]1CCCN2C(=O)CC[C@H](NC(=O)c3nccc4ccccc34)C(=O)N12` (some centres not stated), the Selectivity ratio in data set [1], in data set [3], in data set [4] and in [5] was more than 200 throughout. Also, the half-life in data set [8] is 0.87 h.
Take `CC(=O)N[C@@H](Cc1ccc(O)cc1)C(=O)N[C@H](C(=O)N[C@@H](C)C(=O)N[C@H](C=O)CC(=O)O)C(C)C`: the IC50 was 1200 nM in the data set with PBMC and 17 nM against Caspase-1 [6]. Moreover, the Activity with Mus musculus was determined as 69%. Also, the Ki on Caspase-1 [6] was determined as 0.7 nM; at Caspase-1 [7] it was 9 nM. The Selectivity ratio in data set [1], in data set [3], in data set [4] and in data set [5] was more than 200 in each case.
Consider `CCOC1OC(=O)C[C@@H]1NC(=O)[C@@H](CC(=O)NCCc1c(C)[nH]c2ccccc12)C(C)C` (some centres not stated), for which the Selectivity ratio in data set [1], in data set [3], in [4] and in data set [5] was more than 200 each time. The compound also had a half-life in data set [8] of 1.27 h.
With `CC(C)[C@H](CC(=O)NCCc1cccc2ncccc12)C(=O)N[C@H](C=O)CC(=O)O`, the IC50 came to 650 nM in the data set on PBMC and 5.81 nM on Caspase-1 [6]. The same compound displayed an Activity with Mus musculus of 52%. The Ki amounted to 1.81 nM on Caspase-1 [6] and 14.4 nM on Caspase-1 [7].
For `CCOC1OC(=O)C[C@@H]1NC(=O)[C@@H](CC(=O)NCCn1c(C)nc2ccccc21)C(C)C` (some centres not stated), the Selectivity ratio in data set [1], in [3], in data set [4] and in [5] was more than 200 in each case. In data set [8], the half-life was 1.6 h.
As to `O=C[C@H](CC(=O)O)NC(=O)[C@@H]1CCCN2C(=O)CC[C@H](NC(=O)c3nccc4ccccc34)C(=O)N12` [VRT-18858], the IC50 in the data set with PBMC was determined as 380 nM; on Caspase-1 [6], 3.4 nM. The same compound gave an Activity with Mus musculus of 62%. Further, the figures for the Ki at Caspase-1 [6] and on Caspase-1 [7] were 0.6 nM and 7 nM, respectively.
Turning to `Cc1[nH]c2ccccc2c1CCNC(=O)C[C@H](C(=O)N[C@H](C=O)CC(=O)O)C(C)C`, the IC50 in the data set with PBMC was 1500 nM; against Caspase-1 [6] it was 18 nM. Besides, the Activity in the data set on Mus musculus is on record as 54%. Moreover, the Ki at Caspase-1 [6] was determined as 1.29 nM; on Caspase-1 [7] it was 13.4 nM.
Consider `CCCO[C@H]1OC(=O)C[C@@H]1NC(=O)[C@@H](CC(=O)NCCc1cccc2ncccc12)C(C)C`, for which the Selectivity ratio in data set [1], in data set [3], in [4] and in [5] was more than 200 in each case. The same compound registered a bioavailability in data set [2] of 35%. The compound further showed a half-life in the data set listed under Homo sapiens of 10 h.
